Source: PMC6863163 (Journal of neuro-oncology, 2019)
“And” between values parts separate entries of the source, which are not always exact repeats. Equal values may be shown once. Read-outs that look alike come from different tables or passages of the source. Values belong to the compound of their own block, whether it stands above or below them.

Key:
recurrent GBM [1] = details: three of 17 patients with recurrent GBM; 150 mg or 200 mg twice daily; cited from earlier work
GBM cell proliferation = details: 7 days before surgery, 4 matched samples; ref Taylor et al. 34; cited from earlier work
[2] = test system: recurrent Rb-positive GBM; details: 22 patients, 125 mg/day, 21-days-on, 7-days-off; cited from earlier work
[3] = format: in vivo, human
In short: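 Patients took oral ribociclib, 600 mg/day, for 8–21 days, with the last dose 4–8 h before surgery. Baseline blood was drawn before treatment and again within 1 h before surgery, then split into plasma and buffy coat. CSF was collected during surgery when feasible. Tumor core and infiltrating regions were located by stealth MRI and frozen. Total drug was measured by validated LC–MS/MS. Unbound drug equals fraction unbound × total.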

Rb phosphorylation [4] = details: cultured cells, in vitro; cited from earlier work
[5] = cited from earlier work
cell proliferation = details: 900 mg/day for 5 days before surgery, 12 patients; ref Tien et al. 37; cited from earlier work
cell growth = details: suppression of cell growth in vitro; no reference given; cited from earlier work
[6] = format: in vitro ADME, human
In short: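 Plasma and tumor homogenate came from patients dosed at ribociclib 600 mg/day for 8–21 days. Samples were collected 4–8 h after the last pre-surgical dose. Fraction unbound was determined by equilibrium dialysis across a 5-kDa cutoff regenerated cellulose membrane.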

Rb phosphorylation [7] = details: 900 mg/day for 5 days before surgery, 12 patients; ref Tien et al. 37; cited from earlier work
recurrent GBM [8] = assay: Disease progression; format: in vivo, human; details: for PFS from start of Ribociclib: 600 mg/day, 21-days-on, 7-days-off after surgery; for OS from second surgery: other regimens off-study after progression
In short: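 Patients with Rb-positive recurrent tumors continued oral ribociclib, 600 mg/day, 21 days on and 7 days off per 28-day cycle, until progression or unacceptable toxicity. Follow-up MRI, including perfusion and diffusion-weighted images, was done after every two cycles. Progression was judged by the Response Assessment in Neuro-Oncology (RANO) criteria.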

RbS807/811 = assay: Immunohistochemistry for phospho-Rb in paired tumor specimens; format: in vivo, human
[9] = Safety monitoring, adverse events graded by NCI CTCAE version 4.0; format: in vivo, human; details: for Cough / Creatinine increased / Edema, limbs / Gait disturbance / Generalized muscle weakness / Hyperglycemia / Musculoskeletal and connective tissue disorder—other: muscle pain / Nausea / Peripheral sensory neuropathy / Psychosis / Insomnia: count, prior to surgery and during treatment phase
In short: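 Participants with recurrent GBM took oral ribociclib, 600 mg once daily, for 8–21 days before resection. Rb-positive cases then continued on 21 days on and 7 days off per 28-day cycle. Throughout treatment, staff monitored complete blood counts, blood chemistry, 12-lead ECG, vital signs, Karnofsky status and physical exam. Adverse events were graded by NCI CTCAE v4.0 and assessed for expectedness and drug attribution.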

[10] = enhancing tumor, subject RIBO-001, mean of specimens
[11] = enhancing tumor, subject RIBO-003, mean of specimens
[12] = mean across all specimens, 600 mg QD 8–21 days
[13] = mean ± SD, all tumor specimens of three subjects
[14] = mean ± SD, assuming tumor tissue density of 1.04 g/mL
[15] = non-enhancing tumor, subject RIBO-001, mean of specimens
[16] = tumor core, subject RIBO-002, mean of specimens
[17] = tumor core, subject RIBO-003, mean of specimens

Structure (SMILES): CCN1CCN(Cc2ccc(Nc3ncc(F)c(-c4cc(F)c5nc(C)n(C(C)C)c5c4)n3)nc2)CC1 [abemaciclib]
Best response: duration of stable disease (recurrent GBM [1]): ≥ 24 weeks

Structure (SMILES): CC(=O)c1c(C)c2cnc(Nc3ccc(N4CCNCC4)cn3)nc2n(C2CCCC2)c1=O [palbociclib]
Change in GBM cell proliferation by Ki-67 IHC (GBM cell proliferation): did not produce significant changes | Tumor drug concentrations vs pharmacologically active level (GBM cell proliferation): exceeded those felt to be pharmacologically active | Median PFS [2]: 5.1 weeks | OS [2]: 15.4 weeks

Mean unbound ribociclib concentration in CSF ([3]; 600 mg QD 8–21 days, one CSF sample): 0.632 µM and 0.63 µM | Ribociclib CSF concentration relative to the IC50 for inhibition of CDK4/6 ([3]; CSF): > fivefold | Total ribociclib (CSF ribociclib concentration) ([3]; CSF collected during surgery, subject RIBO-003, 600 mg QD, 14 days): 0.63 µM | Total drug tumor (mean concentration) [3, 10]: 17.97 nmol/g | Unbound drug tumor (mean concentration) [3, 10]: 0.79 nmol/g | Total drug tumor (mean concentration) ([3]; enhancing tumor, subject RIBO-002, mean of specimens): 24.73 nmol/g | Total drug tumor (mean concentration) [3, 11]: 29.99 nmol/g | Unbound drug tumor (mean concentration) [3, 11]: 1.29 nmol/g | Kp ([3]; human, CSF / unbound plasma, oral, 600 mg/day, CSF/unbound plasma concentration ratio, one patient, 0.63/0.49): 1.29 | Mean unbound ribociclib concentration in MRI-enhancing tumor [3, 12]: 1.242 nmol/g | Mean unbound ribociclib concentration in MRI-non-enhancing tumor [3, 12]: 0.484 nmol/g and 0.48 nmol/g | Mean unbound ribociclib concentration in tumor core [3, 12]: 1.526 nmol/g | Mean concentration of unbound ribociclib in MRI-enhancing tumor or core ([3]; mean across all subjects, reported herein, 600 mg/day): 1.33 nmol/g | Mean unbound ribociclib concentration in plasma ([3]; mean across participants, 600 mg QD 8–21 days): 0.337 µM | Tumor tissue concentration of total ribociclib [3, 13]: 23.42 ± 10.79 nmol/g | Tumor tissue concentration of unbound ribociclib [3, 13]: 1.24 ± 0.64 nmol/g | Tumor tissue concentration of total ribociclib [3, 14]: 24.36 ± 11.22 µM | Unbound ribociclib intra-tumor drug concentration [3, 14]: 1.29 ± 0.67 µM | Unbound concentration in non-enhancing tumor relative to the IC50 for inhibition of CDK4/6 ([3]; non-enhancing tumor): > fivefold | Total drug tumor (mean concentration) [3, 15]: 8.86 nmol/g | Unbound drug tumor (mean concentration) [3, 15]: 0.48 nmol/g | Total ribociclib ([3]; plasma, day of surgery, subject RIBO-001, 600 mg QD, 8 days before surgery): 3.65 µM | Total ribociclib ([3]; plasma, day of surgery, subject RIBO-002, 600 mg QD, 12 days before surgery): 1.26 µM | Total ribociclib ([3]; plasma, day of surgery, subject RIBO-003, 600 mg QD, 14 days before surgery): 5.44 µM | Total ribociclib ([3]; tumor core specimen, subject RIBO-001, 600 mg QD, 8 days, 4–8 h after last dose): 16.30 nmol/g | Total drug tumor (mean concentration) ([3]; tumor core, subject RIBO-001): 16.30 nmol/g | Unbound drug tumor (mean concentration) ([3]; tumor core, subject RIBO-001): 0.82 nmol/g | Total drug tumor (mean concentration) [3, 16]: 33.03 nmol/g | Unbound drug tumor (mean concentration) [3, 16]: 2.11 nmol/g | Total drug tumor (mean concentration) [3, 17]: 21.65 nmol/g | Unbound drug tumor (mean concentration) [3, 17]: 1.30 nmol/g | Fraction unbound ([6]; enhancing tumor specimens, subject RIBO-001): 3.9% | Fraction unbound ([6]; enhancing tumor specimens, subject RIBO-002): 6.4% and 5.8% and 5.4% | Fraction unbound ([6]; enhancing tumor specimens, subject RIBO-003): 4.1% and 4.3% | Fraction unbound ([6]; human, plasma, Fraction unbound, subject RIBO-001): 0.102 | Fraction unbound ([6]; human, plasma, Fraction unbound, subject RIBO-002): 0.119 | Fraction unbound ([6]; human, plasma, Fraction unbound, subject RIBO-003): 0.09 | Fraction unbound ([6]; non-enhancing tumor specimens, subject RIBO-001): 4.2% | Fraction unbound ([6]; tumor core specimens, subject RIBO-003): 6.3%
Structure (SMILES): CN(C)C(=O)c1cc2cnc(Nc3ccc(N4CCNCC4)cn3)nc2n1C1CCCC1 [ribociclib]
Ribociclib (total drug) sufficient to suppress Rb phosphorylation (Rb phosphorylation [4]): 200 nM | Mean unbound ribociclib fraction in plasma ([5]; CV = 17.6%): 12.7% | Mean unbound ribociclib fraction in tumor tissues ([5]; CV = 23%): 4.6% | Change in cell proliferation, archived vs post-ribociclib tumor (cell proliferation): significant decrease | GI50 (cell growth): 276 nM | Change in Rb phosphorylation, archived vs post-ribociclib tumor (Rb phosphorylation [7]): significant decrease | Disease progression (recurrent GBM [8]; all three participants, ribociclib monotherapy): all experienced early disease progression | PFS from start of Ribociclib (recurrent GBM [8]; participant 001): 2 months | OS from second surgery (recurrent GBM [8]; participant 001): 10 months | PFS from start of Ribociclib (recurrent GBM [8]; participant 002): 5 months | OS from second surgery (recurrent GBM [8]; participant 002): 19 months | PFS from start of Ribociclib (recurrent GBM [8]; participant 003): 2 months | OS from second surgery (recurrent GBM [8]; participant 003): 12 months | Inhibition of tumor tissue CDK4/6 activity (phospho-Rb IHC) or cell proliferation (Ki-67 IHC) (RbS807/811; 600 mg/day monotherapy, archived vs post-ribociclib tumor tissue): did not consistently inhibit | Proportion of phospho-Rb-positive tumor cells and phospho-Rb histoscores, ribociclib-treated vs. baseline tumors (RbS807/811; 8–21 days of ribociclib 600 mg/day, three subjects, Fig. S1A): Two of the three subjects showed a decrease | Grade of all observed adverse events ([9]; CTCAE v4.0, three participants, 600 mg/day): ≤ 2 grade | Cough ([9]; Grade 1): 1 | Creatinine increased ([9]; Grade 1): 0 | Edema, limbs ([9]; Grade 1): 1 | Gait disturbance ([9]; Grade 1): 0 | Generalized muscle weakness ([9]; Grade 1): 0 | Hyperglycemia ([9]; Grade 1): 0 | Musculoskeletal and connective tissue disorder—other: muscle pain ([9]; Grade 1): 1 | Nausea ([9]; Grade 1): 1 | Peripheral sensory neuropathy ([9]; Grade 1): 1 | Psychosis ([9]; Grade 1): 1 | Creatinine increased ([9]; Grade 2): 1 | Edema, limbs ([9]; Grade 2): 0 | Gait disturbance ([9]; Grade 2): 1 | Generalized muscle weakness ([9]; Grade 2): 1 | Hyperglycemia ([9]; Grade 2): 1 | Insomnia ([9]; Grade 2): 1 | Musculoskeletal and connective tissue disorder—other: muscle pain ([9]; Grade 2): 0 | Nausea ([9]; Grade 2): 0 | Peripheral sensory neuropathy ([9]; Grade 2): 0 | Cough ([9]; Total): 1 | Creatinine increased ([9]; Total): 1 | Edema, limbs ([9]; Total): 1 | Gait disturbance ([9]; Total): 1 | Generalized muscle weakness ([9]; Total): 1 | Hyperglycemia ([9]; Total): 1 | Insomnia ([9]; Total): 1 | Musculoskeletal and connective tissue disorder—other: muscle pain ([9]; Total): 1 | Nausea ([9]; Total): 1 | Peripheral sensory neuropathy ([9]; Total): 1 | Psychosis ([9]; Total): 1 | Serious adverse events ([9]; three participants, 600 mg/day): No participants experienced serious adverse events | Withdrawal from the study due to adverse events ([9]; three participants, 600 mg/day): No participants withdrew
